Rows were chosen to be rich in hits. Some 3.4% of all compounds tested hit in one or more screens of this group.
VIM-2 inhibitor: blocks Pseudomonas aeruginosa VIM-2 metallo-beta-lactamase; purified VIM-2, nitrocefin hydrolysis, epi-absorbance fluorescence; inhibition, % at 5.6 µM; AID 1527; 0.89% of 290,000 active;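 active means inhibition above the mean of all tested compounds plus 3 SD, cutoff set per screening run, cut at about 7.5% in these data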;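 further: red hydrolysis product quenches plate fluorescence so inhibitors raise well fluorescence; 0% = enzyme with DMSO and 100% = DMSO without enzyme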
MEKK3 PB1 HTS: MEKK3-MEK5 PB1 interaction, increase or decrease; bead-based flow cytometry, Alexa488-MEK5 binding to MEKK3; actives lie on both sides; 0 = blocked by unlabeled MEK5, 100 = vehicle; binding response (% of control), % at 10 µM; 1.4% of 290,000 active;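 active means binding response more than 3 SD above or below the average of its plate-row segment, actives on both sides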;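 further: Alexa488 bead fluorescence after subtracting the streptavidin-only scavenger bead signal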
MEKK2mut PB1 HTS: signal of MEK5 binding to mutant human MEKK2 PB1 domain; bead flow cytometry, Alexa488-MEK5 binding to MEKK2 mutant; percent response, % at 10 µM; 0.35% of 290,000 active; AID 1530; in the data active means percent response above about 24%, passing the limit was not always enough
IMP-1 inhibitor: blocks Pseudomonas aeruginosa IMP-1 metallo-beta-lactamase | inhibition, % at 5.6 µM | AID 1556 | 0.45% of 290,000 active | purified IMP-1, nitrocefin hydrolysis, epi-absorbance fluorescence;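 active means inhibition above the mean plus 3 SD of all compounds in the same screening run, cut at about 4.5% in these data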;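 further: 0% = IMP-1 with DMSO and 100% = DMSO wells lacking enzyme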
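System – purified recombinant IMP-1 beta-lactamase · Input – IMP-1 dispensed at 0.2 nM · Timing – 15 min preincubation plus 25 min reaction at 25 °C · Signal – Epi-absorbance fluorescence, 480 nm excitation, 530 nm emission · Measure – percent IMP-1 inhibition derived from blank-referenced optical density · Controls – Enzyme-plus-DMSO low control, enzyme-free DMSO high control · Replication – singlicate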
MEKK2wt PB1 HTS: raises or lowers MEK5 binding to wildtype human MEKK2 PB1 domain; Q9Y2U5; bead flow cytometry, Alexa488-MEK5 binding to MEKK2 WT; actives lie on both sides; binding response (% of control), % at 10 µM; 1.1% of 290,000 active; in the data active means binding response below about 67% or above about 130%
VIM-2 confirm: VIM-2 inhibition, confirmation assay; shares compounds with IMP-1 inhibitor; purified VIM-2 enzyme, nitrocefin absorbance; inhibition, % at 5.6 µM; 73% of 200 active; in the data active means inhibition above about 8%;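 further: 0% = enzyme with vehicle and 100% = no enzyme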
TEM-1 inh 2: blocks E. coli TEM-1 beta-lactamase, VIM-2 IMP-1 counter-screen. shares compounds with IMP-1 inhibitor. nitrocefin absorbance inhibition. 50% of 200 active. inhibition, % at 5.6 µM; in the data active means inhibition above about 0.66%
Target sequence (P62593 whole entry, looked up): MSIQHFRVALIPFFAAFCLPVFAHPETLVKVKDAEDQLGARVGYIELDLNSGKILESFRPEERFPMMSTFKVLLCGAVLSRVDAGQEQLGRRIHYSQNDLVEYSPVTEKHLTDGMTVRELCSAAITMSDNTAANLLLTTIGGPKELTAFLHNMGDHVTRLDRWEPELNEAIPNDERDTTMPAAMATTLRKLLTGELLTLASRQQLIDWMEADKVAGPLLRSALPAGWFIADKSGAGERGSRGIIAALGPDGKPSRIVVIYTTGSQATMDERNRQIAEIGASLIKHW
IMP-1 inh conf: confirmation of P. aeruginosa IMP-1 metallo-beta-lactamase inhibitors | 60% of 200 active | purified IMP-1 enzyme, absorbance substrate hydrolysis | shares compounds with IMP-1 inhibitor | inhibition, % at 5.6 µM; in the data active means inhibition above about 4.9%;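 further: 0% = enzyme with vehicle and 100% = vehicle without enzyme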
The depositor's hits bear a star.

Cn1cc(/C=C(\C(=O)O)C(C(=O)O)=C2CCCCC2)c2ccccc21 was read as VIM-2 inhibitor 9.5*, MEKK3 PB1 HTS 97, MEKK2mut PB1 HTS -3, IMP-1 inhibitor 11*, MEKK2wt PB1 HTS 98, VIM-2 confirm 13*, TEM-1 inh 2 0 and IMP-1 inh conf 10*.
For Cc1cc2c(cc1C)C(=O)NC(C)(C)C2 the results were VIM-2 inhibitor 0, MEKK3 PB1 HTS 98, MEKK2mut PB1 HTS -1, IMP-1 inhibitor -2 and MEKK2wt PB1 HTS 100.
`CCCCc1cc(=O)oc2cc(C)c(CN3CCCC3)c(O)c12` gave VIM-2 inhibitor 8.3*, MEKK3 PB1 HTS 95, MEKK2mut PB1 HTS -7, IMP-1 inhibitor 14*, MEKK2wt PB1 HTS 90, VIM-2 confirm 2, TEM-1 inh 2 -3 and IMP-1 inh conf 5.6*.
Screening CCc1cc(=O)oc2cc(C)c(CN3CCCC(C)C3)c(O)c12 (configuration not stated) returned VIM-2 inhibitor 8.4*, MEKK3 PB1 HTS 89, MEKK2mut PB1 HTS 5, IMP-1 inhibitor 16*, MEKK2wt PB1 HTS 101, VIM-2 confirm 10*, TEM-1 inh 2 -3 and IMP-1 inh conf 1.
For N=C1/C(=C\c2coc3ccccc3c2=O)C(=O)N=C2SC=CN12 the results were VIM-2 inhibitor 9.3*, MEKK3 PB1 HTS 105, MEKK2mut PB1 HTS -1, IMP-1 inhibitor 8.6*, MEKK2wt PB1 HTS 106, VIM-2 confirm 16*, TEM-1 inh 2 3.6* and IMP-1 inh conf 12*.
`CCCCN(C)C1=CC2=CC(=C(C#N)C#N)CCC2CC1` (configuration not stated) gave VIM-2 inhibitor 30*, MEKK3 PB1 HTS 101, MEKK2mut PB1 HTS -8, IMP-1 inhibitor 43*, MEKK2wt PB1 HTS 86, VIM-2 confirm 53*, TEM-1 inh 2 79* and IMP-1 inh conf 50*.
`c1ccc(-c2nc(NCc3ccco3)c3ccccc3n2)nc1` gave VIM-2 inhibitor 15*, MEKK3 PB1 HTS 97, MEKK2mut PB1 HTS 1, IMP-1 inhibitor 8.8*, MEKK2wt PB1 HTS 104, VIM-2 confirm 13*, TEM-1 inh 2 -3 and IMP-1 inh conf 1.
`CCCc1cc(C(N)=S)ccn1` gave VIM-2 inhibitor 8, MEKK3 PB1 HTS 112, MEKK2mut PB1 HTS 3, IMP-1 inhibitor 4.8*, MEKK2wt PB1 HTS 115, VIM-2 confirm 3, TEM-1 inh 2 -1 and IMP-1 inh conf 0.
For CCn1nc(C)c(NC(=O)CC23CC4CC(CC(C4)C2)C3)c1C the results were VIM-2 inhibitor -3, MEKK3 PB1 HTS 91, MEKK2mut PB1 HTS -2, IMP-1 inhibitor 0 and MEKK2wt PB1 HTS 95.
Screening O=C(COc1ccc(C(=S)N2CCOCC2)cc1)Nc1ccccc1C(F)(F)F returned VIM-2 inhibitor -1, MEKK3 PB1 HTS 101, MEKK2mut PB1 HTS 0, IMP-1 inhibitor -2 and MEKK2wt PB1 HTS 102.
CC(C)c1nnc(N2C(=O)C(O)=C(C(=O)c3cccs3)C2c2ccccc2)s1 (configuration not stated) was read as VIM-2 inhibitor 17*, MEKK3 PB1 HTS 102, MEKK2mut PB1 HTS 6, IMP-1 inhibitor 7.2*, MEKK2wt PB1 HTS 107, VIM-2 confirm 0, TEM-1 inh 2 0 and IMP-1 inh conf -2.
Screening COc1ccc(/C=C/C(=O)NCc2cccnc2)cc1 returned VIM-2 inhibitor -3, MEKK3 PB1 HTS 99, MEKK2mut PB1 HTS -1, IMP-1 inhibitor -3 and MEKK2wt PB1 HTS 101.
Screening Cc1nnc(NC(=O)C(C)Oc2ccc3c(C)cc(=O)oc3c2)s1 (configuration not stated) returned VIM-2 inhibitor 1, MEKK3 PB1 HTS 107, MEKK2mut PB1 HTS 10, IMP-1 inhibitor -6 and MEKK2wt PB1 HTS 110.
`Nc1ccc2nc3c(=O)n(C4CCCCC4)c(=O)[nH]c3nc2c1` gave VIM-2 inhibitor 21*, MEKK3 PB1 HTS 103, MEKK2mut PB1 HTS 5, IMP-1 inhibitor 24*, MEKK2wt PB1 HTS 98, VIM-2 confirm 23*, TEM-1 inh 2 30* and IMP-1 inh conf 16*.
COc1ccccc1CCc1nnc(CCC(=O)NCCCOc2cccnc2)o1 was read as VIM-2 inhibitor -1, MEKK3 PB1 HTS 100, MEKK2mut PB1 HTS -2, IMP-1 inhibitor -3 and MEKK2wt PB1 HTS 100.
CCN(CC)C1=CC2=CC(=C(C#N)C#N)CCC2CC1 (configuration not stated) was read as VIM-2 inhibitor 36*, MEKK3 PB1 HTS 93, MEKK2mut PB1 HTS -6, IMP-1 inhibitor 47*, MEKK2wt PB1 HTS 90, VIM-2 confirm 60*, TEM-1 inh 2 79* and IMP-1 inh conf 58*.
`Cc1ccsc1-c1nc(CN2CCN(C)C(=O)[C@@H]2C)c(C)o1` gave VIM-2 inhibitor -6, MEKK3 PB1 HTS 101, MEKK2mut PB1 HTS -3, IMP-1 inhibitor -2 and MEKK2wt PB1 HTS 103.
`C=CCOc1ccc(C2C(C(=O)c3cccs3)=C(O)C(=O)N2c2nnc(C)s2)cc1` (configuration not stated) gave VIM-2 inhibitor 18*, MEKK3 PB1 HTS 105, MEKK2mut PB1 HTS 5, IMP-1 inhibitor 13*, MEKK2wt PB1 HTS 105, VIM-2 confirm 2, TEM-1 inh 2 2.6* and IMP-1 inh conf 0.
CCc1ccc(OCC(=O)O/N=C(\N)c2cccnc2)cc1 was read as VIM-2 inhibitor -1, MEKK3 PB1 HTS 102, MEKK2mut PB1 HTS 5, IMP-1 inhibitor -1 and MEKK2wt PB1 HTS 102.
`COc1cccc(-c2nnc3sc(-c4cccs4)nn23)c1` gave VIM-2 inhibitor 1, MEKK3 PB1 HTS 114, MEKK2mut PB1 HTS 5, IMP-1 inhibitor 0 and MEKK2wt PB1 HTS 112.
`COc1ccccc1-n1c(SCC(=O)OC(C)C)nc2cccnc21` gave VIM-2 inhibitor 16*, MEKK3 PB1 HTS 114, MEKK2mut PB1 HTS 2, IMP-1 inhibitor 38*, MEKK2wt PB1 HTS 110, VIM-2 confirm 0, TEM-1 inh 2 -2 and IMP-1 inh conf -1.
COC(=O)C[C@H]1c2ccccc2S(=O)(=O)N1Cc1ccc(OC)cc1 was read as MEKK3 PB1 HTS 106, MEKK2mut PB1 HTS 2 and MEKK2wt PB1 HTS 106.
`COc1ccc(C(=O)Nc2ccc(/C(C)=N/NC(=O)c3ccncc3)cc2)cc1` gave VIM-2 inhibitor 14*, MEKK3 PB1 HTS 101, MEKK2mut PB1 HTS 3, IMP-1 inhibitor 32*, MEKK2wt PB1 HTS 101, VIM-2 confirm 12*, TEM-1 inh 2 -5 and IMP-1 inh conf 19*.

Screening results (PubChem BioAssay)
